The conditions of data set [1]: cited from earlier work.
The conditions of data set [2]: cited from earlier work. The source holds these as a separate data set.
Data set [3] deals with calcium-activated chloride channels. Description: UTP-induced chloride current in cystic fibrosis. The class given is cell-based, human. To be noted: 10 or 20 µM. Summed up:
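Short-circuit current in cystic fibrosis human bronchial epithelial cells on inserts in Ussing chambers. Krebs-bicarbonate solution on both sides, gassed with 5% CO2 in air, 37 °C. ENaC was blocked with 10 µM amiloride. Calcium-activated chloride channels were stimulated with 100 µM UTP, and test compound was added.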

Data set [4] deals with renal cysts in E13.5 embryonic kidneys. The data set can be described thus: Embryonic kidney organ culture model of polycystic kidney disease. More on the design: species or system mouse. Summed up:
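Metanephroi from E13.5 mouse embryos, on porous inserts in DMEM/Ham's F-12 with glutamine, HEPES, insulin, transferrin, selenium, prostaglandin E, T3 and antibiotics, 37 °C humidified CO2. Medium with 100 µM 8-Br-cAMP ± test compound replaced every 12 h. For preformed cysts, compound was added at day 3 of 8-Br-cAMP. Transmitted-light images were taken, and % cyst area = total cyst area/total kidney area; 6–8 kidneys.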

The target in data set [5] is human wild-type CFTR (Homo sapiens, UniProt P13569). Description: Whole-cell patch-clamp in CFTR-expressing FRT cells. The class given is cell-based. Conditions: 500 nM; ±100 mV.
Data set [6] has as its target CFTR chloride conductance (Homo sapiens, UniProt P13569). The data set can be described thus: Apical membrane chloride current. The class given is cell-based.
The target of data set [7] is T1, CFTR (Homo sapiens, UniProt P13569). The data set can be described thus: Cell-attached single-channel patch-clamp recordings of CFTR. To be noted: 1 µM. The class given is cell-based.
The target in data set [8] is T1, CFTR. Description: Fluorescence platereader assay of CFTR-mediated iodide influx. The class given is cell-based. To be noted: result in words. Summed up: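 FRT cells co-expressing human wild-type CFTR and YFP-H148Q halide sensor, assayed 48 h after plating at confluence. After PBS washes, cells were activated with 5 µM forskolin, 100 µM IBMX and 25 µM apigenin. Test compound was added 5 min later, 25 µM final, for 15 min. Fluorescence was read 2 s baseline, then 10 s after iodide-for-chloride PBS addition. Initial influx rate was fitted by nonlinear regression.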

Here are results for 3 molecules from paper PMC3319430 (Journal of Medicinal Chemistry, 2009).

Molecules are shown by their SMILES.

T1 sequence (P13569 whole entry): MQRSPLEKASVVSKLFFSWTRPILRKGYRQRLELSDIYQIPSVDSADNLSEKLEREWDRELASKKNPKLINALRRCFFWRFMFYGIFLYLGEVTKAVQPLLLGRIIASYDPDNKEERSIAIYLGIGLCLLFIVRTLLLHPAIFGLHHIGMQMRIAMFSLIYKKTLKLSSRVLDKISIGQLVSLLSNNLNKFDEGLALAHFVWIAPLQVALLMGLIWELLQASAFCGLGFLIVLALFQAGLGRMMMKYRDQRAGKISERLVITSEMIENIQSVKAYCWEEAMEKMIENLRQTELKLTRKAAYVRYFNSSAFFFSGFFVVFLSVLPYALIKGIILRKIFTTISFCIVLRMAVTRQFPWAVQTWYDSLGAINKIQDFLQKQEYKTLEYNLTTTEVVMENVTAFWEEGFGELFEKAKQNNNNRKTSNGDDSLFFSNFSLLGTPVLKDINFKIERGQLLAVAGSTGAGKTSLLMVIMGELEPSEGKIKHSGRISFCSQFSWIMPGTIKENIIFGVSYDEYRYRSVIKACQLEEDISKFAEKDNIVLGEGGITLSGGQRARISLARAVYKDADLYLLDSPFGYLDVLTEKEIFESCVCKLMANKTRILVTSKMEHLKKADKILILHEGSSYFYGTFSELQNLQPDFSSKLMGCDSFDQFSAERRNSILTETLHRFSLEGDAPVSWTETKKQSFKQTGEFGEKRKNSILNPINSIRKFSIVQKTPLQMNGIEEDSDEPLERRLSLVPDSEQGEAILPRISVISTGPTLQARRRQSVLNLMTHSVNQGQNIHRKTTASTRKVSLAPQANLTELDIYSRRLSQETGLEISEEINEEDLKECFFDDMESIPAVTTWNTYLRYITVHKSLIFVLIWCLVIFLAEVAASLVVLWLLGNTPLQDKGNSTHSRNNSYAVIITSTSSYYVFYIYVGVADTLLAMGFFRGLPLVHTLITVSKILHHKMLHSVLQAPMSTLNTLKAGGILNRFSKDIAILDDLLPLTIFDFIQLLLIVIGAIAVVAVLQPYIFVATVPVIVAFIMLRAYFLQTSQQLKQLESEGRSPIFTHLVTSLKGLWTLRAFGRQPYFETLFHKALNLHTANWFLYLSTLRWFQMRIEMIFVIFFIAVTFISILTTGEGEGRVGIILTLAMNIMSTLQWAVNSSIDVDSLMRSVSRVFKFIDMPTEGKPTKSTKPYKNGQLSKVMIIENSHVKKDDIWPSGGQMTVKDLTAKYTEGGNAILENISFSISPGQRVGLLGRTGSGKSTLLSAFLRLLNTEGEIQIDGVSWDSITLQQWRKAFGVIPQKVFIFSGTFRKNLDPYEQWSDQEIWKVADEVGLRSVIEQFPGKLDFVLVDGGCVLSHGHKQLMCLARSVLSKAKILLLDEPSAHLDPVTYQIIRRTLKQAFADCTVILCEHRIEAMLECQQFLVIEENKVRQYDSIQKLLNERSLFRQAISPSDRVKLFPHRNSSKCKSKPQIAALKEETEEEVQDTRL
Sequence of CFTR chloride conductance (P13569 whole entry): as above
Sequence of human wild-type CFTR (P13569 whole entry): as above

On to `O=C(O)c1ccc(/C=C2\SC(=S)N(c3cccc(C(F)(F)F)c3)C2=O)cc1` [CFTRinh-172], for which the Toxicity result in data set [1] was “low toxicity”. The Aqueous solubility result in data set [2] is listed as “low aqueous solubility”.

Regarding `Cc1ccc(C2Nc3ccccc3-n3c(-c4ccccc4)c4c(=O)n(C)c(=O)n(C)c4c32)o1` (stereo not shown) [PPQ-102, 7,9-Dimethyl-11-phenyl-6-(5-methylfuran-2-yl)-5,6-dihydropyrimido[4′,5′-3,4]pyrrolo[1,2-a]quinoxaline-8,10-(7H,9H)-dione], in data set [3], the “Inhibition of UTP-induced chloride currents” value is “little inhibition”. The “Inhibition of cyst formation (percentage area occupied by cysts)” value in data set [4] (0.5 µM, 100 µM 8-Br-cAMP, 4 days in culture) was more than 60%. Further, in data set [4] (2.5 µM removed after 3 days, 8-Br-cAMP continued), the “Reversibility of cyst inhibition” value was “reversible”. The “Size of preformed cysts” value in data set [4] (5 µM added at day 3 of 8-Br-cAMP, over 1 and 2 days) is given as “remarkable reduction in cyst size”. Moreover, in data set [4] (2.5 and 5 µM, 100 µM 8-Br-cAMP, 4 days), the “Cysts at 2.5 and 5 µM” value was “near complete absence of cysts”. Further, in data set [4] (in culture medium), the Kidney growth result is on record as “did not affect kidney growth”. The “CFTR current-voltage relationship after addition” value in data set [5] is listed as “remained linear”. The Reversibility of inhibition result in data set [6] (30 min incubation with 2 µM followed by 10 min washout) is reported as “complete restoration of CFTR chloride current”. For the same molecule, the “Potency with apigenin or IBMX as agonists compared to CPT-cAMP” value in data set [6] (apigenin (100 µM) or IBMX (100 µM)) was “mildly reduced”. Also, in data set [7], the “Mean channel closed time” value was “greatly increased” and the “Mean channel open time” value is “did not significantly change”. Besides, in data set [7] (+80 mV), the Unitary conductance entry is “did not change”. For the same molecule, the “Channel open probability (Po)” value in data set [7] (forskolin 10 µM and IBMX 100 µM, control 0.50 ± 0.04) came to 0.14 ± 0.03.

In the case of `Cc1ccc(C(=O)Nc2ccccc2-n2cc3c(c2-c2ccccc2)c(=O)n(C)c(=O)n3C)o1` [PPQ-102b, N-(2-(1,3-Dimethyl-2,4-dioxo-5-phenyl-3,4-dihydro-1H-pyrrolo[3,4-d]pyrimidin-6(2H)-yl)phenyl)-5-methylfuran-2-carboxamide], in data set [8], the CFTR inhibition activity entry is listed as “abolished CFTR inhibition activity”.
